In brackets after ≈: the same amount, converted by molar mass.
Legend:
[1] = system: dengue virus type 2; assay: Antiviral activity against Dengue virus 2 Rega infected in African green monkey Vero cells assessed as reduction in viral yield after 4 days by qRT-PCR analysis; assay type: functional, organism-based
Method in brief: (§1)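 Virus yield reduction in Vero cells (seeded 5×10^4/well). Next day infected with DENV (MOI 0.01) in assay medium (MEM, 2% FBS, 0.075% bicarbonate, 2 mM L-glutamine). After 1 h, input virus was removed and cells rinsed 3 times. Medium with 3- or 5-fold compound serial dilutions was then added. Incubation was 4 days (DENV-2, DENV-4) or 7 days (DENV-1, DENV-3). Supernatant viral RNA was measured by RT-qPCR, and EC50 obtained by logarithmic interpolation.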

[2] = (§2) Cytotoxicity against African green monkey Vero cells assessed as cell growth inhibition after 4 days by MTS/PMS method; assay type: cell-based; conditions: chlorocebus sabaeus, Vero cells
Method in brief: (§3)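 Cytotoxicity run as in the yield assay, but without virus. Vero cells (5×10^4/well) were exposed to 3- or 5-fold serial dilutions in MEM with 2% FBS. Viability was read by the MTS/PMS colorimetric method. CC50 was derived by logarithmic interpolation.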

[3] = Solubility of the compound in DMSO solution at pH 7.4; assay type: physicochemical
Method in brief: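 Solubility measured at pH 7.4, starting from a DMSO solution.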

[4] = system: P-gp (MDR1); assay: (§4) Apparent permeability across apical to basolateral side in MDR1 transfected pig LLC-PK1 cells in absence of P-gp inhibitor GF120918; assay type: ADME, cell-based, Sus scrofa; conditions: LLC-PK1
Method in brief: (§5)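 Permeability measured in MDR1-transfected LLC-PK1 cells without the P-gp inhibitor GF120918.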

[5] = Protein binding in human plasma; assay type: ADME, cell-free; conditions: for fraction unbound: read-out: PPB (converted)
[6] = Protein binding in rat plasma; assay type: ADME, cell-free; conditions: for fraction unbound: read-out: PPB (converted)
[7] = Drug metabolism in human liver microsomes after 15 mins; assay type: ADME, microsome; conditions: for metabolised at 0.25 h: liver microsomes, read-out: Drug metabolism; for Drug metabolism: microsomes, 0.25 h
Method in brief: (§6)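 Percentage of compound metabolized after 15 min incubation with human or rat liver microsomes.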

[8] = Drug metabolism in rat liver microsomes after 15 mins; assay type: ADME, microsome; conditions: for metabolised at 0.25 h: liver microsomes, read-out: Drug metabolism; for Drug metabolism: microsomes, 0.25 h; method in brief: as §6
[9] = biological target: T1, Cytochrome P450 1A2 (Homo sapiens, UniProt P05177); assay: Inhibition of CYP1A2 (unknown origin); assay type: ADME
T1 sequence (P05177 whole entry): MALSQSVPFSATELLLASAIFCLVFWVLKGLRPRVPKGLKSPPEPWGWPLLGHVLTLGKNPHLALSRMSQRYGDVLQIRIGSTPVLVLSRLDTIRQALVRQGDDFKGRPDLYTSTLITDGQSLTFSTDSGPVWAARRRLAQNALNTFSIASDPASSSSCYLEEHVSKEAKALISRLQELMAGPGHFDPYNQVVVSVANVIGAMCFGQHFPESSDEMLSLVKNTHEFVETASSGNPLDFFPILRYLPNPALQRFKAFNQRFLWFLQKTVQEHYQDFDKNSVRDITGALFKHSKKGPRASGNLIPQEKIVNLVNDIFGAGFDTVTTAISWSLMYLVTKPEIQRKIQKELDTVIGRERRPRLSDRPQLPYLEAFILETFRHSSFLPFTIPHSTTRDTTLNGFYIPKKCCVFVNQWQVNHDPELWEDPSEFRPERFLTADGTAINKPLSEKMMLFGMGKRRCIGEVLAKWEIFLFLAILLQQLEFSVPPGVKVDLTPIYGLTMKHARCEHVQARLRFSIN

[10] = biological target: Cytochrome P450 2C19 (Homo sapiens, UniProt P33261); assay: Inhibition of CYP2C19 (unknown origin); assay type: ADME
Cytochrome P450 2C19, sequence (P33261 whole entry): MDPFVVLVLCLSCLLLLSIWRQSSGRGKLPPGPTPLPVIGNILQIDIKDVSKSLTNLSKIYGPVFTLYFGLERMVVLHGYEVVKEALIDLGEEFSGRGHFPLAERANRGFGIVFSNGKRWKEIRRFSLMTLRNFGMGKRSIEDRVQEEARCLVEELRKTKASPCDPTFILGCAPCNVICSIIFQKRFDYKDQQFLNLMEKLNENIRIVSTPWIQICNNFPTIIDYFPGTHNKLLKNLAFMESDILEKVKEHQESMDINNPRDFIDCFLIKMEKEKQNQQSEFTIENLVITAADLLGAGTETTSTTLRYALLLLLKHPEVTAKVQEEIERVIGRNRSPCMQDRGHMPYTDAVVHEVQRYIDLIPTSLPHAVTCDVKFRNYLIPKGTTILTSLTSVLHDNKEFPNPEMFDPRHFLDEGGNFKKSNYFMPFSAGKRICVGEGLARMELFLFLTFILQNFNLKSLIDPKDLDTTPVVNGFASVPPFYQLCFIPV

[11] = biological target: Cytochrome P450 2C9 (Homo sapiens, UniProt P11712); assay: Inhibition of CYP2C9 (unknown origin); assay type: ADME
Cytochrome P450 2C9, sequence (P11712 whole entry): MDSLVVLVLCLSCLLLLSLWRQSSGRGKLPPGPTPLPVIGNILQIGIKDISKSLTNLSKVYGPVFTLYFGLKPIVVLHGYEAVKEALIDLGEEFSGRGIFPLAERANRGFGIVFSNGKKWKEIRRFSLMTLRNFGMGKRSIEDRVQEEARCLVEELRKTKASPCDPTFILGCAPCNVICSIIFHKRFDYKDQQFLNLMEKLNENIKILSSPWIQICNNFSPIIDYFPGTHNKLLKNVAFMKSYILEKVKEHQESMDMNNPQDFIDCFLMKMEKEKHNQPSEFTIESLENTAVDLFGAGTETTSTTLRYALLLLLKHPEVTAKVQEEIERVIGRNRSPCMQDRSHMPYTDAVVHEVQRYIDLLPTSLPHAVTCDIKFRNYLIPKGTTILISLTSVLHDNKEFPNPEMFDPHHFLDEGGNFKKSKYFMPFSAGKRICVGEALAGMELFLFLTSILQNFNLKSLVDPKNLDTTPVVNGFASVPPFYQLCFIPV

[12] = biological target: Cytochrome P450 2D6 (Homo sapiens, UniProt P10635); assay: Inhibition of CYP2D6 (unknown origin); assay type: ADME
Cytochrome P450 2D6, sequence (P10635 whole entry): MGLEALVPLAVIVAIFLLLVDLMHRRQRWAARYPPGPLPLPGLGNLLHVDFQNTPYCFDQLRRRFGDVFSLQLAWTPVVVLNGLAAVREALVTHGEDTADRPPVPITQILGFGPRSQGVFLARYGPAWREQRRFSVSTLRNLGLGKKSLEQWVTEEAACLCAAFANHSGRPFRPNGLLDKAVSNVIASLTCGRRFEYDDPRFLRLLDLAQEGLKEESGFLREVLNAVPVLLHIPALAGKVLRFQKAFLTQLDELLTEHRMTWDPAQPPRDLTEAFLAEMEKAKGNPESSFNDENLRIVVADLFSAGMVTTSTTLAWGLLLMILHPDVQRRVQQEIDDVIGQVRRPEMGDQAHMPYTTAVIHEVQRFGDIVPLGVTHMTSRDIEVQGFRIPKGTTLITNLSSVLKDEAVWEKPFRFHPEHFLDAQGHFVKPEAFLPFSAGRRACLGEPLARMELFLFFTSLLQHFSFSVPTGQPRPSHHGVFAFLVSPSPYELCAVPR

[13] = biological target: Cytochrome P450 3A4 (Homo sapiens, UniProt P08684); assay: Inhibition of CYP3A4 (unknown origin); assay type: ADME
Cytochrome P450 3A4, sequence (P08684 whole entry): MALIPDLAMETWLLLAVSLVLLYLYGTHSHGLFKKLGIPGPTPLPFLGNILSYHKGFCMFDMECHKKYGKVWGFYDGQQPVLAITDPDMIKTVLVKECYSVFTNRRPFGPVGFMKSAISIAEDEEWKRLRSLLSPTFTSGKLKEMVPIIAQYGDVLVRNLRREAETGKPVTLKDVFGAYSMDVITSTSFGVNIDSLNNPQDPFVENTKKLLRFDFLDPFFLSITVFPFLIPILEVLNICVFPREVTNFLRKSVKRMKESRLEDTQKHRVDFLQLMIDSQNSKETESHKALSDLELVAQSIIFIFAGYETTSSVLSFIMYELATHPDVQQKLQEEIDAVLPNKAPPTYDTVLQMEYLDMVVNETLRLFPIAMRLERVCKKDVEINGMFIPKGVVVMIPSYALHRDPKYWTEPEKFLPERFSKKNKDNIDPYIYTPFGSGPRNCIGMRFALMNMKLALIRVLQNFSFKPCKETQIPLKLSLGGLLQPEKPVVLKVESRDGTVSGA

[14] = biological target: Voltage-gated inwardly rectifying potassium channel KCNH2 (Homo sapiens, UniProt Q12809); assay: Inhibition of human ERG
Voltage-gated inwardly rectifying potassium channel KCNH2, sequence (Q12809 whole entry): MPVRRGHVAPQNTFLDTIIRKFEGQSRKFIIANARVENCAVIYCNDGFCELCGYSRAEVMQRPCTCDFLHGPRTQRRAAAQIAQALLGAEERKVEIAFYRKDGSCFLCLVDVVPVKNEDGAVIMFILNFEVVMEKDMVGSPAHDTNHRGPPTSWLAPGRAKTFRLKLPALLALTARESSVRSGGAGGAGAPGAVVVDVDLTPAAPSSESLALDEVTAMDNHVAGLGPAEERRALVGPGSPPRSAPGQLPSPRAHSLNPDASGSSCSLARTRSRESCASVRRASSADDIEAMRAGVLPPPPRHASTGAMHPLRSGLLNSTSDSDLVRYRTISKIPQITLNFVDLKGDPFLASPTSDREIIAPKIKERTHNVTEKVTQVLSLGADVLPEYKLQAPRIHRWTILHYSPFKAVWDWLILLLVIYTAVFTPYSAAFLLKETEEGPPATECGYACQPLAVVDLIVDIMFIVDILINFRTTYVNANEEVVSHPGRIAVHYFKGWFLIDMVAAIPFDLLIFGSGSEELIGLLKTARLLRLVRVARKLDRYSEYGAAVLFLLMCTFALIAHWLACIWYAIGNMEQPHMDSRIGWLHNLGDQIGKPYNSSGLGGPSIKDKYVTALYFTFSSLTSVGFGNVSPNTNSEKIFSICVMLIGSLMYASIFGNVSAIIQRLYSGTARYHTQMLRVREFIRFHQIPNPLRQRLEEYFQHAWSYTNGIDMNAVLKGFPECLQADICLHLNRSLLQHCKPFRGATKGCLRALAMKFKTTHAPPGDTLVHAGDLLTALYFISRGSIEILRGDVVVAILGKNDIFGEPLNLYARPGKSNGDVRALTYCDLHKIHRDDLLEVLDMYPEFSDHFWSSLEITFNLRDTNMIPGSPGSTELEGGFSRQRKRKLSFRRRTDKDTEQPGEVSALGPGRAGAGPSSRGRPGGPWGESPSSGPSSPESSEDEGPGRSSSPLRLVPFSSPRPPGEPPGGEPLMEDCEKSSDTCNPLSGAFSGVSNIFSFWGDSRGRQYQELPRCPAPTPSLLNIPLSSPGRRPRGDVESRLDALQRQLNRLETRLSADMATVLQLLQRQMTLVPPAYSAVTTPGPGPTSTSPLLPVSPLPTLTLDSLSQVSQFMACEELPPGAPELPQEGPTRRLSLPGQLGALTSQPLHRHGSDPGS

[15] = system: Salmonella typhimurium; assay: Mutagenicity in Salmonella typhimurium in presence of human liver S9 fraction by Ames test; assay type: toxicity, organism-based; conditions: salmonella enterica subsp. enterica serovar typhimurium
[16] = system: Salmonella typhimurium; assay: Mutagenicity in Salmonella typhimurium in absence of human liver S9 fraction by Ames test; assay type: toxicity, organism-based; conditions: salmonella enterica subsp. enterica serovar typhimurium
[17] = system: dengue virus type 1; assay: Antiviral activity against Dengue virus 1 Djibouti D1/H/IMTSSA/98/606 infected in African green monkey Vero cells assessed as reduction in viral yield after 7 days by qRT-PCR analysis; assay type: functional, organism-based; conditions: Djibouti D1/H/IMTSSA/98/606, Vero, 168 h; method in brief: as §1
[18] = system: dengue virus type 3; assay: Antiviral activity against Dengue virus 3 H87 infected in African green monkey Vero cells assessed as reduction in viral yield after 7 days by qRT-PCR analysis; assay type: functional, organism-based; conditions: 168 h; method in brief: as §1
[19] = system: dengue virus type 4; assay: Antiviral activity against Dengue virus 4 DAKHD34460 infected in African green monkey Vero cells assessed as reduction in viral yield after 4 days by qRT-PCR analysis; assay type: functional, organism-based; conditions: 96 h; method in brief: as §1
[20] = Selectivity index, ratio of CC50 for African green monkey Vero cells to EC50 for Dengue virus 2 Rega; assay type: toxicity; conditions: read-out: Ratio CC50/EC50
[21] = system: dengue virus type 2; assay: Antiviral activity against Dengue virus 2 Rega infected in African green monkey Vero cells assessed as log10 reduction of viral RNA replication at nontoxic dose after 4 days by qRT-PCR analysis relative to control; assay type: functional
[22] = Half life in human liver microsomes; assay type: ADME, microsome
[23] = system: Vero; assay: as §2; assay type: cell-based; conditions: chlorocebus sabaeus, vero, 96 h; method in brief: as §3
[24] = as §4; assay type: ADME, cell-based, Sus scrofa; conditions: llc-pk1; method in brief: as §5
[25] = Clearance in rat at 2.5 mg/kg, iv; assay type: ADME, organism-based; conditions: in vivo
Method in brief: (§7)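 Rat PK. Intravenous dose was 2.5 mg/kg in PEG400/water 7/3. Oral dose was 10 mg/kg in PEG400.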

[26] = Volume of distribution at steady state in rat at 2.5 mg/kg, iv; assay type: ADME, organism-based; conditions: in vivo, read-out: Vdss; method in brief: as §7
[27] = Half life in rat at 2.5 mg/kg, iv; assay type: ADME, organism-based; conditions: in vivo; method in brief: as §7
[28] = Cmax in rat at 10 mg/kg, po; assay type: ADME, organism-based; design: dose 10 mg/kg, route oral; conditions: in vivo; method in brief: as §7
[29] = AUClast in rat at 10 mg/kg, po; assay type: ADME, organism-based; design: dose 10 mg/kg, route oral, time 0 - last; conditions: in vivo; method in brief: as §7
[30] = Oral bioavailability in rat at 10 mg/kg; assay type: ADME, organism-based; conditions: in vivo; method in brief: as §7

## COc1cccc(NC(C(=O)c2c[nH]c3ccccc23)c2nc3ccccc3o2)c1 (configuration not stated)
[1]; Dengue virus, Rega, Vero, 96 h
  EC50: 0.011 µM
[2]
  CC50 at 96 h: 13 µM
[3]; read-out: solubility
  solubility: 1 µM (≈ 0.397 µg/mL)
[4]
  Papp A→B: 5.6 ×10⁻⁶ cm/s
[5]
  fraction unbound: < 0.002
[6]
  fraction unbound: < 0.004
[7]
  metabolised at 0.25 h: 19%
[8]
  metabolised at 0.25 h: 99%
[9]
  IC50: 4.2 µM
[10]
  IC50: 3.2 µM
[11]
  IC50: 6.1 µM
[12]
  IC50: > 10 µM
[13]
  IC50: > 10 µM

## COc1cncc(NC(C(=O)c2c[nH]c3ccccc23)c2ccccc2)c1 (configuration not stated)
[1]; Dengue virus, Rega, Vero, 96 h
  EC50: 0.036 µM
[2]
  CC50 at 96 h: 20 µM
[3]; read-out: solubility
  solubility: 42 µM (≈ 15 µg/mL)
[4]
  Papp A→B: 4.7 ×10⁻⁶ cm/s
[5]
  fraction unbound: 0.005
[6]
  fraction unbound: 0.008
[7]
  metabolised at 0.25 h: 23%
[8]
  metabolised at 0.25 h: 86%
[14]
  IC50: 3.5 µM
[9]
  IC50: 2.8 µM
[10]
  IC50: 2.5 µM
[11]
  IC50: 3.3 µM
[12]
  IC50: 8.4 µM
[13]
  IC50: 0.05 µM
[15]
  Activity: Non-Toxic
[16]
  Activity: Non-Toxic

## COc1ccc(NC(C(=O)c2c[nH]c3ccccc23)c2ccccc2)cc1OC (configuration not stated)
[1]; Dengue virus, Rega, Vero, 96 h
  EC50: 0.078 µM
[2]
  CC50 at 96 h: 29 µM
[17]
  EC50: 1.6 µM
[18]
  EC50: 29.4 µM
[19]
  EC50: 4.5 µM
[15]
  Activity: Non-Toxic
[16]
  Activity: Non-Toxic
[20]
  selectivity ratio: 380
[21]
  FC: 3.8

## COc1cc(NC(C(=O)c2c[nH]c3ccc(CCCO)cc23)c2ccccc2)cc(OC)c1 (configuration not stated)
[1]; Dengue virus, Rega, Vero, 96 h
  EC50: 0.096 µM
[2]
  CC50 at 96 h: 56 µM
[3]; read-out: solubility
  solubility: 23 µM (≈ 10.2 µg/mL)
[22]
  half-life: 0.633 h

## COc1cc(NC(C(=O)c2c[nH]c3ccccc23)c2ccccc2)cc(OC)c1 (racemic)
[1]; vero
  EC50: 0.007 µM
[23]
  CC50: 16 µM
[24]
  Papp: 7.5 ×10⁻⁶ cm/s
[5]
  PPB: 99.8%
[6]
  PPB: 99.9%
[7]
  Drug metabolism: 11%
[8]
  Drug metabolism: 63%
[14]
  IC50: > 50 µM
[9]
  IC50: 2.4 µM
[10]
  IC50: 4 µM
[11]
  IC50: 4.8 µM
[12]
  IC50: > 10 µM
[13]
  IC50: > 10 µM
[15]
  Activity: Non-Toxic
[16]
  Activity: Non-Toxic

## COc1cc(NC(C(=O)c2c[nH]c3ccccc23)c2ccccc2)cc(OCCO)c1 (single isomer, unassigned; (+))
[1]; vero
  EC50: 0.012 µM
[23]
  CC50: 105 µM
[3]; read-out: solubility
  solubility: 48 µM (≈ 20 µg/mL)
[4]
  Papp A→B: 1.8 ×10⁻⁶ cm/s
[5]
  fraction unbound: 0.01
[6]
  fraction unbound: 0.008
[7]
  Drug metabolism: 2%
[8]
  metabolised at 0.25 h: 21%
[14]
  IC50: > 50 µM
[9]
  IC50: > 10 µM
[10]
  IC50: 4.4 µM
[11]
  IC50: 3.1 µM
[12]
  IC50: > 10 µM
[13]
  IC50: > 10 µM
[25]
  clearance: 35 mL/min/kg
[26]
  Vd: 5.8 L/kg
[27]
  half-life: 2.4 h
[28]
  Cmax: 706 nM
[29]
  AUC(0-t): 7.32 µM·h
[30]
  bioavailability: 64%

## COc1cc(NC(C(=O)c2c[nH]c3ccccc23)c2ccccc2)cc(OC)c1 (single isomer, unassigned; (+))
[1]; vero
  EC50: 0.001 µM
[2]
  CC50 at 96 h: 13 µM
[17]
  EC50: 0.047 µM
[18]
  EC50: 0.092 µM
[19]
  EC50: 1.9 µM
[3]; read-out: solubility
  solubility: 6 µM (≈ 2.32 µg/mL)
[4]
  Papp A→B: 7.6 ×10⁻⁶ cm/s
[5]
  PPB: 99.7%
[6]
  fraction unbound: 0.002
[7]
  metabolised at 0.25 h: 14%
[8]
  Drug metabolism: 37%
[9]
  IC50: 1.4 µM
[10]
  IC50: 2.3 µM
[11]
  IC50: 3.2 µM
[12]
  IC50: > 10 µM
[13]
  IC50: > 10 µM
[25]
  clearance: 67 mL/min/kg
[26]
  Vd: 26 L/kg
[27]
  half-life: 4.7 h
[28]
  Cmax: 88 nM
[29]
  AUC(0-t): 0.422 µM·h
[30]
  bioavailability: 7%

## COc1cc(NC(C(=O)c2c[nH]c3ccccc23)c2ccccc2)cc(OC)c1 (stereo in doubt; 12b)
[1]; vero
  EC50: 0.348 µM
[23]
  CC50: 11 µM
[3]
  solubility: 9 µM (≈ 3.48 µg/mL)
[24]
  Papp: 7.4 ×10⁻⁶ cm/s
[5]
  PPB: 99.9%
[6]
  PPB: > 99.9%
[7]
  Drug metabolism: 16%
[8]
  Drug metabolism: 91%
[9]
  IC50: 6.4 µM
[10]
  IC50: 3 µM
[11]
  IC50: 3 µM
[12]
  IC50: > 10 µM
[13]
  IC50: > 10 µM

From ChEMBL document CHEMBL4196174, “Discovery of Indole Derivatives as Novel and Potent Dengue Virus Inhibitors” (J Med Chem, 2018)
